Test [1] in a line: hit retest on RPL19A-GFP reporter strain – cell-based, S. cerevisiae, flow cytometry, cherry picks, mother/daughter gates, confirmation (AID 2270;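 active = GFP response below 50% of the DMSO control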). The following applies: 3 h, at 10 µM, stronger effect = lower value, 100 = same GFP as DMSO wells. For orientation: In flow cytometry, cells or beads pass a laser one at a time.
A short description of test [2]: yeast TOR pathway reporter LAP4-GFP change – cell-based, cherry picks, flow cytometry, mother/daughter gates, confirmation (AID 2271;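 active = GFP response above 150% of the DMSO control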;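 also: ratio of sample to DMSO plate mean so 100% equals DMSO level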). The note with it: S. cerevisiae LAP4-GFP strain, 3 h, at 10 µM, stronger effect = higher value, 100 means same as DMSO control. Summed up: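 System: GFP-fusion yeast strain | Input: Yeast cells seeded at OD600 of 0.2 | Technique: HT flow cytometry, GFP fluorescence channel | Read-out: % GFP response vs DMSO | Dosing: Single test-compound dose, 10 µM final | Controls: Positive rapamycin (400 ng/mL), negative DMSO | Times: 3 h treatment at 30 °C with rotation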

A short description of test [3]: TOR pathway reporter MEP2-GFP, retest of hits – S. cerevisiae, flow cytometry GFP, cherry picks, confirmation (AID 2272;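 active = GFP response above 150% of the DMSO control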;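 also: ratio of well signal to plate DMSO mean so 100% equals DMSO level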). The following applies: S. cerevisiae MEP2-GFP strain, 3 h, at 10 µM, stronger effect = higher value.
The nature of test [4]: yeast AGP1-GFP fluorescence change, single-dose – cell-based, flow cytometry, S. cerevisiae, cherry picks, confirmation (AID 2273).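 Also: median GFP channel fluorescence over the whole cell population gate.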 The following applies: S. cerevisiae AGP1-GFP strain, 3 h, at 10 µM.
Test [5] is described as follows: TOR pathway CIT2 reporter hit retest – S. cerevisiae, GFP fusion, cherry picks, mother/daughter gates, confirmation (AID 2274). The note with it: S. cerevisiae CIT2-GFP strain, flow cytometry, 3 h, at 10 µM, stronger effect = higher value.
[6] abbreviates: measured here: daughter cell gate.
[7] abbreviates: measured here: mother cell gate.
The mark [8] stands for this setting: measured here: daughter cell gate response.
Where [9] appears, read: measured here: mother cell gate response.

The structures appear in SMILES notation. Activity calls are given as the source filed them.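 The calls were made as follows, unless noted: active = GFP response above 150% of the DMSO level; inconclusive = fewer than 70 events counted for a yeast strain; inactive = the rest.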

Take `COc1ccc(C2CC(c3c(-c4ccccc4)c4cc(Cl)ccc4[nH]c3=O)=NN2S(C)(=O)=O)cc1OC` (configuration not stated): the GFP response vs DMSO in test [1] is 99.6% (inactive); in test [1] (setting [6]) it was 101%; in test [1] (setting [7]), 98.5%; in test [3], 96.2% (inactive). Moreover, the figures for the GFP response relative to DMSO in test [2], in test [2] (setting [8]) and in test [2] (setting [9]) were 91.5% (inactive), 92.8% and 89.7%, respectively. Moreover, the GFP response, % of DMSO in test [4] was 98.3% (inactive); in test [5] it was 99.7% (inactive); in test [5] (setting [6]), 99.1%; in test [5] (setting [7]) it was 98.5%.
Turning to `Cc1ccccc1N1C(=O)c2cccc3c(N(C)CCO)ccc(c23)C1=O`, the GFP response vs DMSO in test [1] is 99.5% (inactive); in test [1] (setting [6]), 99.8%; in test [1] (setting [7]), 100%; in test [3] it was 104% (inactive). Moreover, the figures for the GFP response relative to DMSO in test [2], in test [2] (setting [8]) and in test [2] (setting [9]) were 100% (inactive), 99.3% and 98.5%, respectively. The GFP response, % of DMSO was 103% (inactive) in test [4], 101% (inactive) in test [5], 102% in test [5] (setting [6]) and 100% in test [5] (setting [7]).
Consider `O=C(OCc1ccco1)c1ccc(S(=O)(=O)N2CCCCC2)cc1`, for which the GFP response vs DMSO in test [1] was 101% (inactive); in test [1] (setting [6]), 97.9%; in test [1] (setting [7]), 101%; in test [3], 99% (inactive). In addition, the GFP response relative to DMSO is 98.2% (inactive) in test [2], 97.5% in test [2] (setting [8]) and 98.4% in test [2] (setting [9]). The GFP response, % of DMSO in test [4] is 96.1% (inactive); in test [5] it was 102% (inactive); in test [5] (setting [6]), 99.2%; in test [5] (setting [7]), 91.9%.
Regarding `COc1ccc(CC(=O)Oc2ccccc2C)cc1`, the GFP response vs DMSO is 98% (inactive) in test [1], 99.6% in test [1] (setting [6]), 98.3% in test [1] (setting [7]) and 102% (inactive) in test [3]. The values for the GFP response relative to DMSO in test [2], in test [2] (setting [8]) and in test [2] (setting [9]) were 100% (inactive), 97.9% and 98.5%, respectively. Further, the GFP response, % of DMSO was 94.3% (inactive) in test [4], 96.4% (inactive) in test [5], 96.4% in test [5] (setting [6]) and 95.6% in test [5] (setting [7]).
In the case of `O=C(Oc1ccnc2cc(Cl)ccc12)N1CCCCCC1`, the GFP response vs DMSO in test [1] is 99.3% (inactive); in test [1] (setting [6]) it was 97.3%; in test [1] (setting [7]), 95%; in test [3], 437% (active). In addition, the GFP response relative to DMSO in test [2] is 114% (inactive); in test [2] (setting [8]), 111%; in test [2] (setting [9]), 117%. The GFP response, % of DMSO in test [4] was 185% (active); in test [5] it was 92.6% (inactive); in test [5] (setting [6]) it was 93.2%; in test [5] (setting [7]), 89.1%.
Regarding `Cc1cccc(/C=C/c2onc(C)c2[N+](=O)[O-])n1`, the GFP response vs DMSO is 99.9% (inactive) in test [1], 99.5% in test [1] (setting [6]), 96.6% in test [1] (setting [7]) and 100% (inactive) in test [3]. Besides, the GFP response relative to DMSO is 146% (inactive) in test [2], 137% in test [2] (setting [8]) and 147% in test [2] (setting [9]). The GFP response, % of DMSO is 94.3% (inactive) in test [4], 87.4% (inactive) in test [5], 91.5% in test [5] (setting [6]) and 82.6% in test [5] (setting [7]).
In the case of `CC(=O)Nc1ccc(-c2csc(NC(=O)c3ccc(C)o3)n2)cc1`, the GFP response vs DMSO in test [1] was 98.4% (inactive); in test [1] (setting [6]) it was 98.1%; in test [1] (setting [7]) it was 99.8%; in test [3], 100% (inactive). Further, the results for the GFP response relative to DMSO in test [2], in test [2] (setting [8]) and in test [2] (setting [9]) were 97.9% (inactive), 99.2% and 98.3%, respectively. Moreover, the GFP response, % of DMSO in test [4] was 98.3% (inactive); in test [5], 105% (inactive); in test [5] (setting [6]), 106%; in test [5] (setting [7]), 104%.
As to `O=C(Cn1c(=O)oc2cc(S(=O)(=O)N3CCCC3)ccc21)Nc1ccccc1Br`, the GFP response vs DMSO in test [1] was 93.7% (inactive); in test [1] (setting [6]), 92.6%; in test [1] (setting [7]), 94.3%; in test [3] it was 102% (inactive). Further, the figures for the GFP response relative to DMSO in test [2], in test [2] (setting [8]) and in test [2] (setting [9]) were 97.9% (inactive), 97.6% and 96.1%, respectively. Besides, the GFP response, % of DMSO in test [4] is 99.9% (inactive); in test [5] it was 101% (inactive); in test [5] (setting [6]) it was 103%; in test [5] (setting [7]), 102%.
For `COC(=O)c1ccc(N2C(=O)CC(Sc3n[nH]c(C)n3)C2=O)cc1` (configuration not stated), the GFP response vs DMSO in test [1] was 101% (inactive); in test [1] (setting [6]), 103%; in test [1] (setting [7]) it was 98%; in test [3], 108% (inactive). The values for the GFP response relative to DMSO in test [2], in test [2] (setting [8]) and in test [2] (setting [9]) were 128% (inactive), 130% and 131%, respectively. The GFP response, % of DMSO in test [4] is 101% (inactive); in test [5], 106% (inactive); in test [5] (setting [6]), 108%; in test [5] (setting [7]), 103%.
For `O=C(NCCN1CCOCC1)c1ccc(CS(=O)(=O)Cc2ccccc2F)o1`, the GFP response vs DMSO is 99.6% (inactive) in test [1], 100% in test [1] (setting [6]), 99.7% in test [1] (setting [7]) and 103% (inactive) in test [3]. The GFP response relative to DMSO in test [2] was 98.6% (inactive); in test [2] (setting [8]), 99.7%; in test [2] (setting [9]) it was 98.2%. Further, the GFP response, % of DMSO is 104% (inactive) in test [4], 110% (inactive) in test [5], 108% in test [5] (setting [6]) and 110% in test [5] (setting [7]).
For `Cc1onc(-c2c(Cl)cccc2Cl)c1NC(=O)NNc1c(Cl)cncc1Cl`, the GFP response vs DMSO in test [1] is 99.8% (inactive); in test [1] (setting [6]), 99.4%; in test [1] (setting [7]), 99.2%; in test [3], 100% (inactive). For the same molecule, the figures for the GFP response relative to DMSO in test [2], in test [2] (setting [8]) and in test [2] (setting [9]) were 103% (inactive), 102% and 100%, respectively. The GFP response, % of DMSO in test [4] is 97.2% (inactive); in test [5] it was 99.7% (inactive); in test [5] (setting [6]), 101%; in test [5] (setting [7]), 97.3%.
Consider `Cc1c(C)c2ccc(OCC(=O)NCCCn3ccnc3)cc2oc1=O`, for which the GFP response vs DMSO is 97.8% (inactive) in test [1], 97.4% in test [1] (setting [6]), 98.5% in test [1] (setting [7]) and 105% (inactive) in test [3]. Further, the results for the GFP response relative to DMSO in test [2], in test [2] (setting [8]) and in test [2] (setting [9]) were 96.7% (inactive), 96% and 96.1%, respectively. Moreover, the GFP response, % of DMSO in test [4] is 97.6% (inactive); in test [5] it was 101% (inactive); in test [5] (setting [6]) it was 101%; in test [5] (setting [7]), 101%.
As to `Cc1csc(Nc2ccccc2C(F)(F)F)n1`, the GFP response vs DMSO in test [1] is 96.2% (inactive); in test [1] (setting [6]), 94.2%; in test [1] (setting [7]) it was 95.9%; in test [3], 101% (inactive). Further, the GFP response relative to DMSO in test [2] is 105% (inactive); in test [2] (setting [8]) it was 104%; in test [2] (setting [9]), 108%. Also, the GFP response, % of DMSO is 94.3% (inactive) in test [4], 97.2% (inactive) in test [5], 97.6% in test [5] (setting [6]) and 94.9% in test [5] (setting [7]).
With `CCc1sc(C(=O)N2CCc3ccccc32)cc1C`, the GFP response vs DMSO is 94.9% (inactive) in test [1], 93.3% in test [1] (setting [6]), 94.6% in test [1] (setting [7]) and 99.3% (inactive) in test [3]. The figures for the GFP response relative to DMSO in test [2], in test [2] (setting [8]) and in test [2] (setting [9]) were 114% (inactive), 111% and 114%, respectively. The GFP response, % of DMSO is 96.8% (inactive) in test [4], 87.5% (inactive) in test [5], 85.2% in test [5] (setting [6]) and 88.2% in test [5] (setting [7]).
In the case of `COc1ccc(S(=O)(=O)N2Cc3ccccc3CC2C(=O)O)cc1OC` (configuration not stated), the GFP response vs DMSO in test [1] is 97% (inactive); in test [1] (setting [6]), 97%; in test [1] (setting [7]), 97.1%; in test [3], 104% (inactive). Besides, the GFP response relative to DMSO in test [2] is 98.8% (inactive); in test [2] (setting [8]) it was 96.5%; in test [2] (setting [9]), 98.5%. In addition, the GFP response, % of DMSO was 102% (inactive) in test [4], 99.3% (inactive) in test [5], 100% in test [5] (setting [6]) and 99.1% in test [5] (setting [7]).
`Cc1nonc1C(=O)N/N=C/c1ccc([N+](=O)[O-])o1`: the GFP response vs DMSO in test [1] was 100% (inactive); in test [1] (setting [6]) it was 101%; in test [1] (setting [7]) it was 101%; in test [3], 105% (inactive). For the same molecule, the values for the GFP response relative to DMSO in test [2], in test [2] (setting [8]) and in test [2] (setting [9]) were 111% (inactive), 109% and 113%, respectively. Also, the GFP response, % of DMSO in test [4] is 106% (inactive); in test [5], 105% (inactive); in test [5] (setting [6]), 105%; in test [5] (setting [7]) it was 104%.
With `Cc1ccc(S(=O)(=O)NCC23C=CC(O2)C2C(=O)N(c4ccccc4)C(=O)C23)cc1` (configuration not stated), the GFP response vs DMSO is 98.4% (inactive) in test [1], 98.9% in test [1] (setting [6]), 98.7% in test [1] (setting [7]) and 102% (inactive) in test [3]. Moreover, the GFP response relative to DMSO in test [2] is 96.7% (inactive); in test [2] (setting [8]), 97.6%; in test [2] (setting [9]), 97.2%. Besides, the GFP response, % of DMSO in test [4] was 99.9% (inactive); in test [5], 105% (inactive); in test [5] (setting [6]) it was 105%; in test [5] (setting [7]), 104%.

The values above are taken from PubChem BioAssay.
